Assay outcomes as filed in PubChem BioAssay.
HSP90 refold inh: HSP90 inhibitors, primary screen, cell lysate, luminescence; Heat shock protein HSP 90 (rabbit reticulocyte lysate; luciferase refolding); Rabbit reticulocyte lysate, luciferase refolding luminescence, 3 h; inhibition, % at 5.6 µM; 0.91% of 290,000 active; AID 1789, 2009;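 active means inhibition above the screen-wide mean plus 3 SD, computed separately per campaign, cut at about 16% in these data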;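 further: 0% = DMSO wells and 100% = 60 µM geldanamycin wells; inhibitors lower the luminescence because luciferase stays unfolded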
SENP7 block: SENP7 protease inhibitors, primary screen, biochemical, luminescence, uHTS; Sentrin-specific protease 7 (Homo sapiens), Q9BQF6; recombinant SENP7, Z-RLRGG-aminoluciferin luminescence, 40 min; inhibition, % at 5 µM; 1.5% of 330,000 active; AID 434973, 2010;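 active means inhibition above about 50% at the single test dose, limit read from the data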;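 further: plate controls were DMSO with enzyme for no effect and no enzyme buffer wells for full effect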
SENP1 FRET inh: human SENP1 catalytic domain inhibitors, primary screen, biochemical, FRET, uHTS. recombinant SENP1 catalytic domain, CyPet-SUMO1-YPet FRET cleavage. inhibition, % at 10 µM. 0.21% of 360,000 active;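 active means inhibition at least 30% at 10 µM, raw YFP signal under a set limit, fluorescence ratio 0.5 to 1.5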;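 further: 0% = enzyme with DMSO and 100% = no enzyme wells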
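Material: hSENP1 catalytic domain, recombinant; medium: Tris pH 8 with BME, BSA, NP40 and catalase; compound: single concentration of 10 µM compound, 0.5% DMSO final; technique: FRET read of cyan and yellow fluorescence; timing: 50 min enzyme reaction, room temperature, light-protected; reagent: SFCypet-SUMO1-SFYpet substrate at 25 nM; control set: no-enzyme low, enzyme-DMSO high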
SENP8 block-1: human SENP8 protease inhibitors, primary screen, biochemical, fluorescence, Nedd8 protein substrate, uHTS. recombinant SENP8. inhibition, % at 20 µM. 0.64% of 360,000 active; in the data active means inhibition mostly above about 40%, no sharp cut-off; inactive means mostly below about 27%
SENP6 inh: SENP6 protease inhibitors, primary screen, biochemical, luminescence, uHTS. Recombinant SENP6 catalytic domain, aminoluciferin luminescence. inhibition, % at 10 µM. 1.8% of 330,000 active. AID 2599, 2010;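 active means inhibition above about 50% at the single tested dose, limit read from the data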;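 further: plate controls were DMSO wells with enzyme for no effect and DMSO wells lacking enzyme for full effect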
Target sequence (Q9GZR1 628-1112 limits assumed): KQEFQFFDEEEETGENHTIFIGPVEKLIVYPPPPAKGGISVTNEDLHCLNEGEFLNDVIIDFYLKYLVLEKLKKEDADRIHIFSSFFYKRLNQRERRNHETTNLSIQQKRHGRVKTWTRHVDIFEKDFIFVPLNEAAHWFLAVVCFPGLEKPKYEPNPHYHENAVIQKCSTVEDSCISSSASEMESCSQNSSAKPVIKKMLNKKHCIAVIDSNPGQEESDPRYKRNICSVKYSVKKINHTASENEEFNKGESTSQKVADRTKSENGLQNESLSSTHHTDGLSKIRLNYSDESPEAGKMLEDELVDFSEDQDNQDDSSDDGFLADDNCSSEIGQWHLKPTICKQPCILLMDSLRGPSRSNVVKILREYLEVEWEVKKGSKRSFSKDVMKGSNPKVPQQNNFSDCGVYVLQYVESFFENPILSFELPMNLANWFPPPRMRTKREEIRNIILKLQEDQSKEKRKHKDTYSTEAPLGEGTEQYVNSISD
SENP8 block-2: SENP8 protease inhibitors, primary screen, biochemical, luminescence. purified SENP8, Z-RLRGG-aminoluciferin cleavage. inhibition, % at 10 µM. AID 2540, 2010. 1.2% of 330,000 active; in the data active means inhibition above about 50%
HSP90 confirm: HSP90 inhibitors, confirmation, cell lysate, luminescence. rabbit reticulocyte lysate, luciferase refolding luminescence, 3 h. 64% of 2,300 active. shares compounds with HSP90 refold inh. inhibition, % at 5.9 µM. AID 1846, 2009; in the data active means inhibition above about 18%;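 further: 0% = vehicle wells and 100% = reference inhibitor wells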
luciferase ctr: firefly luciferase inhibitors, HSP90 counter-screen, confirmation, artefact control for HSP90 inhibitor project, biochemical, luminescence, triplicate; 48% of 2,300 active; purified native firefly luciferase; AID 1847, 2009; inhibition, % at 5.9 µM; shares compounds with HSP90 refold inh;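 active means inhibition above the mean inhibition of all tested sample wells plus 3 SD, cut at about 10% in these data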;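 further: 0% = DMSO with luciferase and 100% = wells lacking luciferase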
Numbers without * were called inactive; nt = not tested or not shown. Only some compounds are listed: those with a hit (about 2.9% of all), similar ones and a draw of the others.

SMILES	HSP90 refold inh	SENP7 block	SENP1 FRET inh	SENP8 block-1	SENP6 inh	SENP8 block-2	HSP90 confirm	luciferase ctr
Cc1cc(C(=O)CN2C(=O)c3ccccc3S2(=O)=O)c(C)n1CC1CCCO1 (stereo not given)	24*	-7	2	-4	-7	-7	28*	-14
Fc1ccc(-c2cnn3c(-c4ccncc4)ccnc23)cc1	-3	37	5	16	-2	39	nt	nt
Cc1csc(=O)n1CC(=O)OCC(=O)NCc1ccc(F)cc1	nt	8	0	11	-2	1	nt	nt
O=C(Cc1n[nH]c(=O)[nH]c1=O)N/N=C/c1ccccc1	1	1	-1	11	-9	2	nt	nt
CCOc1ccc(NC(=O)N2CCC(c3nc4ccccc4[nH]3)CC2)cc1	25*	3	1	10	-13	3	-13	-16
O=C(NCc1ccccn1)[C@@H]1CCCN1C(=O)[C@@H]1CCCN1C(=O)c1ccc(Cl)cc1	nt	nt	0	-386	nt	nt	nt	nt
CCOC(=O)C(Sc1ncnc2c1sc1nc(N3CCOCC3)c3c(c12)CCCC3)c1ccccc1 (stereo not given)	2	nt	nt	nt	nt	nt	nt	nt
CC1(C)C2CCC(CN)C1C2 (stereo not given)	nt	nt	3	16	nt	nt	nt	nt
CC(=O)c1ccc(OCc2cc(C(=O)N3CC4C[C@@H]5CC3C[C@H](C4)C5)no2)cc1	-4	-3	-2	0	1	5	nt	nt
CCOc1ccc(NC(=O)Cc2ccccc2)c([N+](=O)[O-])c1	-2	-7	2	14	-11	1	nt	nt
CC1Cc2cc(/C(O)=C3/C(=O)C(=O)N(Cc4ccco4)C3c3cccs3)ccc2O1 (stereo not given)	36*	15	2	-33	14	5	1	1
CCOC(=O)CNC(=O)c1sc(NC(=O)c2cccc(F)c2)nc1C	32*	6	-11	-74	33	2	32*	-23
CC(=O)/C(=N\Nc1ccc(C)cc1)Sc1nncn1C	3	-2	0	17	-11	-7	nt	nt
COc1cc(C=C(c2nc3ccccc3s2)c2nc3ccccc3s2)cc(OC)c1O	1	3	-26	-138	13	1	nt	nt
COc1ccc2c(c1)c(/C=N/Nc1ccc(C(=O)O)cc1)c(C)n2C	30*	8	-1	-387	-7	-5	41*	35*
CCCc1nc(SCC(=O)Nc2nc3c(s2)CCCC3)c2ccccc2n1	19*	0	0	13	7	4	11	0
O=C(CCN1N=C(c2ccccc2)CCC1=O)NCC1COc2ccccc2O1 (stereo not given)	-3	1	2	17	6	-3	nt	nt
CC(C)(C)n1ncc2c(=O)n(CC(=O)OCc3ccccc3)cnc21	84*	29	3	20	38	17	91*	89*
CCOC(=O)c1ccc(NC(=O)c2cc3c(s2)CCC3)cc1	0	11	2	-22	-18	-24	nt	nt
COc1ccccc1NC(=O)c1coc(=O)c(Br)c1	55*	-3	-77	-426	-4	-8	83*	-7
COc1ccc2c(=O)c3c(=O)n(Cc4ccco4)c(-c4ccco4)nc3oc2c1	-2	-1	-21	-39	-22	-6	nt	nt
CN(C)c1ccc(N=Cc2cccn2C)cc1	22*	15	6	13	-3	-20	10	-12
Cc1nc(NC(=O)C2CC2)sc1C(=O)Nc1ccccc1	-1	-5	1	21	10	-8	nt	nt
CC(=O)Nc1ccc(OS(=O)(=O)c2ccc([N+](=O)[O-])cc2)cc1	55*	4	2	16	2	-8	76*	-5
CC1CCN(S(=O)(=O)N2CCN(C(=O)c3ccc4c(c3)OCO4)CC2)CC1	-3	-3	0	7	-21	-2	nt	nt
SMILES	HSP90 refold inh	SENP7 block	SENP1 FRET inh	SENP8 block-1	SENP6 inh	SENP8 block-2	HSP90 confirm	luciferase ctr
Cc1cc(N=Nc2ccc(C)c(N=Nc3cc(C)c(N)cc3N)c2)c(N)cc1N	17*	6	16	31	52*	53*	33*	51*
CS(=O)(=O)c1ccc2nc(NC(=O)c3ccccc3Cl)sc2c1	-5	5	1	-3	2	1	nt	nt
Brc1ccc(NC2=Nc3ccccc3CC2)cc1	0	45	0	0	-19	34	nt	nt
CCOC(=O)c1c(-c2ccc(C)o2)csc1NC(=S)NC(=O)c1ccccc1Br	21*	-7	2	14	-4	-5	5	-6
CC(=O)NC1C(=O)N=C(SCc2ccccc2)NC1=O (stereo not given)	49*	-3	3	7	4	-2	2	-5
O=[N+]([O-])c1cccnc1N/N=C/c1ccccc1O	22*	97*	4	10	93*	87*	14	-1
N#Cc1ccc(-c2c(-c3ccccc3)ncc3cc(F)ccc23)cc1	nt	0	-2	-107	29	26	nt	nt
Cc1oc(-c2ccc3c(c2)OCCO3)cc1C(=O)NC(Cc1ccccc1)C(=O)O (stereo not given)	39*	3	-2	-15	3	3	65*	18*
CCOC(=O)N/N=C/c1cn(CCCOc2ccc(C)cc2)c2ccccc12	18*	-11	2	15	-10	-7	9	-7
Cc1cccc(NC(=O)CNC(=O)COc2cc(F)ccc2[N+](=O)[O-])c1C	-2	10	1	4	6	3	nt	nt
CC(C)(C)c1ccc(-c2cc(-c3ccccc3O)[nH]n2)cc1	52*	35	1	12	48	37	60*	59*
CC(C)NCC(O)c1ccc(NS(C)(=O)=O)cc1 (stereo not given)	0	7	1	5	-3	0	nt	nt
CCCN(c1ccccc1C(=O)O)S(=O)(=O)c1ccc2c(c1)n(C)c(=O)n2C	2	13	2	6	0	6	nt	nt
COc1ccccc1OCc1ccc(C(=O)N(C)c2ccccc2)o1	32*	6	1	5	17	6	4	-2
O=C(NCCc1cccs1)c1ccc(Cl)cc1	19*	8	2	-2	20	11	45*	41*
CCN(CC(=O)NC(C)C)C(=O)Cc1ccc(C)c(C)c1	4	3	0	11	-14	-1	nt	nt
O=C(NCCN1CCOCC1)c1ccc2c(c1)N(Cc1cccc(F)c1)C(=O)c1ccccc1S2	20*	-3	-3	14	-20	-4	-4	-8
Cc1cnc(C(=O)Nc2ccc3c(c2)CCC3)cn1	17*	36	-2	9	39	12	27*	18*
